For experiment [1], the target named is T1, mGlu5 (Rattus norvegicus, UniProt P31424). The experiment can be described thus: Agonist Ca2+ mobilization after acute NAM exposure and extensive washes. Type of experiment: cell-based. Conditions: for ΔEmax: change after azido-alkyne 8 (1uM).
Experiment [2] addresses T1, mGlu5. Type of experiment: cell-based. The settings on record: for EC80 glutamate inhibition hill slope: HEK293A-mGlu5-low.
For experiment [3], the target named is T1, mGlu5. The experiment is described as follows: [3H]mPEPy inhibition binding, membranes from HEK293A-mGlu5-low. The settings on record: for displacement of [3H]mPEPy binding, incubation time 4 h: equilibration time extended to 4 h. Put shortly:
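HEK293A-mGlu5-low membranes with ~2 nM [3H]mPEPy and test compound (0.3 nM–30 μM) in Ca2+ assay buffer, RT, 1 h initially, extended to 4 h. […] Filtration on GF/B, ice-cold 0.9% NaCl/50 mM Tris pH 7.4 washes, scintillation counting.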

In experiment [4] the target is T1, mGlu5. Type of experiment: binding. Conditions: for [3H]mPEPy binding after pretreatment, three (5 min) washes: 1 μM pretreatment. In a few lines: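 Whole HEK293A-mGlu5-low cells plated at ~200 000 cells/well on poly-D-lysine. Test compound (1 μM) applied 10 min at RT, with or without UV. Washed either 3 × 5 min or 5 × 1 h at RT in Ca2+ assay buffer. Then ~2 nM [3H]mPEPy for 1 h at RT, ice-cold 0.9% NaCl washes, 0.2 M NaOH lysis overnight, liquid scintillation counting.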

Experiment [5] has as its target T1, mGlu5. The experiment can be described thus: Modulation of glutamate concentration-response curves for Ca2+ mobilization. Type of experiment: cell-based.
Experiment [6] deals with T1, mGlu5. The experiment is described as follows: Agonist activity in mGlu5 intracellular Ca2+ mobilization. It counts as cell-based. The settings on record: absence of glutamate.

Each structure is given as a SMILES string. Entries after “also recorded” stand apart in the source; their conditions may differ. Read-outs that look alike come from different tables or passages of the source.

T1 sequence (P31424 21-1203): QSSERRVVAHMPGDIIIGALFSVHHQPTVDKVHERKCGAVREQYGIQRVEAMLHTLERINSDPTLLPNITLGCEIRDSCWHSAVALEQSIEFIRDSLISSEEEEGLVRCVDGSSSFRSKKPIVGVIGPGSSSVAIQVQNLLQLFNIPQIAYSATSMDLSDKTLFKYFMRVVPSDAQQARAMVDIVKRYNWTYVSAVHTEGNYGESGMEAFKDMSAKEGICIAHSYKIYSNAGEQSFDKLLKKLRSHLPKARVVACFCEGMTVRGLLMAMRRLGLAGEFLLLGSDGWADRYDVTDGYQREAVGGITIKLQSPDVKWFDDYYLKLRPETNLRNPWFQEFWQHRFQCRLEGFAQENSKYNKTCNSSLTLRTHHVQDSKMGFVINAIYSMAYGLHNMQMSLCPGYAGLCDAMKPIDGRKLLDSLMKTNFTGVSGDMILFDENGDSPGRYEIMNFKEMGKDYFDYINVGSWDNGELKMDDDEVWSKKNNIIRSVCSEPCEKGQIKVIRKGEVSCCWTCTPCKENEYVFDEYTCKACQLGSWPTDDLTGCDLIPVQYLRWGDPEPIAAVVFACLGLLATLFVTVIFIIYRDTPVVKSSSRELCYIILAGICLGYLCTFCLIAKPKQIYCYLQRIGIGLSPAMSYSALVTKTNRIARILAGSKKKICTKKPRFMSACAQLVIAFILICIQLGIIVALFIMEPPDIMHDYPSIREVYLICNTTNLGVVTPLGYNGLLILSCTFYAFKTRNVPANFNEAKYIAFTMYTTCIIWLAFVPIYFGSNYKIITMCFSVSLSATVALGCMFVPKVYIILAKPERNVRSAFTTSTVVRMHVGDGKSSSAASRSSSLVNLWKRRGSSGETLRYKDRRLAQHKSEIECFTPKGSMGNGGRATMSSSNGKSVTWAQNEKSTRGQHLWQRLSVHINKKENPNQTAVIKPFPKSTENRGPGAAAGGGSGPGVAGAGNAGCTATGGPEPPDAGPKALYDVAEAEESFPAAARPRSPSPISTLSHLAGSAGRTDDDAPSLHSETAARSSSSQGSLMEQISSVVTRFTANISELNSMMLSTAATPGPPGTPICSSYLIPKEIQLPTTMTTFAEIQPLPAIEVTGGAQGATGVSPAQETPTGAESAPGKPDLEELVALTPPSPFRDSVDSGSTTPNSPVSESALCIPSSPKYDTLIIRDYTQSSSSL

With `C[C@@H](NC(=O)c1ccc(C#Cc2cccc(F)c2)cn1)C(C)(C)O` [VU0424465], the “pEC50 (untreated)” value on mGlu5 [1] (HEK293A-mGlu5-low, untreated) was 6.60 ± 0.18. Besides, the ΔEmax on mGlu5 [1] was −18.3 ± 10.8 percentage of the maximum response to glutamate. Also, the pKA at mGlu5 [1] (equilibrium dissociation constant of the agonist, receptor depletion with azido-alkyne 8 (1uM)) was found to be 6.17 ± 0.25. For the same compound, at mGlu5 [1] (treated with azido-alkyne 8 (1uM)), the “pEC50 (treated)” value is 6.11 ± 0.23.
As to `Cc1cccc(C#Cc2ccccc2)n1` [6 (MPEP), MPEP, reference compound], the “EC80 glutamate inhibition hill slope” value at mGlu5 [2] is −1.53 ± 0.18. Further, at mGlu5 [2] (operational model of allosterism applied to EC80 glutamate inhibition curves), the “EC80 glutamate inhibition pKB” value is reported as 7.97 ± 0.16. The “displacement of [3H]mPEPy binding, incubation time 4 h” value at mGlu5 [3] is recorded as “no effect”. Besides, at mGlu5 [4], the “[3H]mPEPy binding after pretreatment, three (5 min) washes” value was “reduced [^3H]mPEPy binding to a similar extent”. Moreover, on mGlu5 [1] (10 min exposure followed by five extended washes), the “effect of pre-exposure on potency or maximal response to glutamate or VU0424465” value was “no effect”. Moreover, the “inhibition of mGlu5 photoaffinity labeling of the clickable photoprobes” value in the experiment with purified mGlu5 (saturating concentration (10 μM)) is given as “did not inhibit”.
Take `COc1cc(O)c(C(=O)c2ccccc2)cc1S(=O)(=O)O` [compound 4]: on mGlu5 [2], the IC50 was 647 nM, the Kb is 891 nM, the “fold less potent than lead NAM 2 at inhibiting EC80 glutamate response” value was ~ 5 fold and the “EC80 glutamate inhibition hill slope” value is −0.91 ± 0.23. At mGlu5 [3], the Ki is 25.1 nM and the “displacement of [3H]mPEPy binding, incubation time 4 h” value was “complete displacement; also recorded: fully displaced”. Also, the “displacement of [3H]mPEPy binding” value at mGlu5 [3] (initial assay conditions) is given as “incomplete displacement”. The “fold higher mGlu5 binding affinity relative to lead NAM 2” value at mGlu5 [3] (radioligand inhibition binding) amounted to 2 fold. Moreover, the “fold increase of affinity estimate with 30 min versus 1 min preincubation” value on mGlu5 [5] is ~ 10 fold. For the same compound, on mGlu5 [5] (1 min pre-exposure), the “effect on glutamate maximal functional response” value is recorded as “complete inhibition”. In addition, the Kb on mGlu5 [5] (affinity estimate pKB, 30 min preincubation, photoprobe preincubation 30 min) is 36.3 nM. Also, on mGlu5 [5] (allosteric interaction assay, 1 min), the “affinity estimate (pKB) fold difference to benzyl ether derivative 3” value was not above 5 fold. At mGlu5 [6], the “intrinsic agonist activity at mGlu5” value is given as “No evidence of agonist activity; also recorded: no intrinsic agonist activity”. Besides, on mGlu5 [4], the “[3H]mPEPy binding after pretreatment, three (5 min) washes” value is “significantly reduced”. For the same compound, on mGlu5 [4] (absence of UV irradiation), the “[3H]mPEPy binding after extensive wash protocol (five 1 h washes)” value was “concentration-dependently inhibited”. Also, the “Cy5.5 in-gel fluorescence of mGlu5 dimer band” value with purified mGlu5 (absence of a competitor, versus vehicle) was “significantly increase”.
`N[C@@H](CCC(=O)O)C(=O)O` [glutamate]: the ΔEmax on mGlu5 [1] was −46.3 ± 18.3 percentage of the maximum response to glutamate.
